According to ChEMBL document CHEMBL1152513, “Synthesis and characterizations of novel quinoline derivatives having mixed ligand activities at the kappa and mu receptors: Potential therapeutic efficacy against morphine dependence” (Bioorg Med Chem, 2009):
The source made the active and inactive calls. The calls are words filed in the database; no cut-off is given here.

How the values were obtained:
[1] = target: Mu-type opioid receptor (Rattus norvegicus) (UniProt P33535); assay: Displacement of [3H]DAMGO from mu opioid receptor in rat brain measured total binding per mg of protein at 5 uM; format: tissue-based
[2] = target: Kappa-type opioid receptor (Homo sapiens) (UniProt P41145); assay: Displacement of [3H]dynorphin from human kappa opioid receptor expressed in C6 giloma cells measured total binding per mg of protein at 5 uM; format: cell-based
Method in brief: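 Membranes from C6 glioma cells stably transfected with human KOR (G418 selected), harvested in PBS, homogenized in 50 mM Tris–HCl pH 7.4 and spun at 30,000g. Nonspecific binding defined with 10 µM U50488H. Read by filtration and counting.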

Rattus norvegicus [3] = organism: Rattus norvegicus; assay: Induction of ERK phosphorylation in rat primary astrocyte at 40 uM after 10 mins
Method in brief: (§1)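 Primary astrocytes from neocortex of newborn rat pups (<24 h), grown 10 days, then serum-starved 48 h. Treated 10 min at 40 µM; antagonists added 1 h before stimulation. pERK1/2 measured by western blot, 40 µg protein/lane, 10% SDS-PAGE, anti-p-ERK at 1:1000. Mean ± SEM of at least 3 blots, compared with untreated control.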

Mus musculus [4] = assay: Inhibition of naloxone-induced stereotype jumping in morphine treated mouse at 20 mg/kg, iv for 6 days; format: functional, organism-based; design: dose 20 mg/kg
Mus musculus [5] = assay: Inhibition of naloxone-induced weight loss in mouse at 20 mg/kg, iv for 6 days; format: functional, organism-based; design: dose 20 mg/kg
Rattus norvegicus [6] = organism: Rattus norvegicus; assay: Induction of ERK phosphorylation in rat primary astrocyte at 40 uM after 10 mins in presence of naloxone; method in brief: as §1

Chain of Mu-type opioid receptor (Rattus norvegicus) (P33535 whole entry): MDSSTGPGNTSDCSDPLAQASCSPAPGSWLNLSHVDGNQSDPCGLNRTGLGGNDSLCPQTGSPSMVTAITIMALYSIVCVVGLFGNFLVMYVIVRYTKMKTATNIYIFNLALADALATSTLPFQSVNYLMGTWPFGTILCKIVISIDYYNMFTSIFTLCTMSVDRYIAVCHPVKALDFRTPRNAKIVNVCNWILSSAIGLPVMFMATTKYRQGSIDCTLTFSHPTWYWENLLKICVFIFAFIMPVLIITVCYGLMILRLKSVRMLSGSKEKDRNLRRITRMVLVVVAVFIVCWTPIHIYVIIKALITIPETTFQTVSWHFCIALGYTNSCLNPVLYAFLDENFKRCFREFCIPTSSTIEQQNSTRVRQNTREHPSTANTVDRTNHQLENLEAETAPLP
Chain of Kappa-type opioid receptor (Homo sapiens) (P41145 whole entry): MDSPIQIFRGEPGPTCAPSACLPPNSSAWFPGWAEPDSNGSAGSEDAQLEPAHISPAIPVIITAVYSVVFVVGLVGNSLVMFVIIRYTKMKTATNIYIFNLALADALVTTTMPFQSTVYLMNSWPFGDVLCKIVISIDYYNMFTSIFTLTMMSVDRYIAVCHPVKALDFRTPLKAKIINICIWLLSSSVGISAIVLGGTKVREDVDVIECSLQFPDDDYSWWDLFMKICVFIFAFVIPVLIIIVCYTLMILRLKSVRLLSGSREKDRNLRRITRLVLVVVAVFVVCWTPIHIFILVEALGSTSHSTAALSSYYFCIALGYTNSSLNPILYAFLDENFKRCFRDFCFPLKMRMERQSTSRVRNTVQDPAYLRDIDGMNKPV

SMILES | Activity [1] [%] | Activity [2] [%] | Activity (Rattus norvegicus [3]) | Activity (Mus musculus [4]) | Activity (Mus musculus [5]) | Activity (Rattus norvegicus [6])
Cc1cc(N)c2ccccc2n1 | 95 | 71 | Active |  |  | 
Cc1cc(NCC(=O)Nc2cc(Cl)ccc2Cl)c2ccccc2n1 | 66 | 74 | Active |  |  | 
Cc1cc(NC(=O)C(Cl)Cl)c2ccccc2n1 | 106 | 77 | Active |  |  | 
Cc1cc(NCC(=O)Nc2ccccc2Cl)c2ccccc2n1 | 52 | 52 | Active | Active |  | 
O=C(CCCl)Nc1ccccc1 | 61 | 59 | Active |  | Active | 
Cc1cc(NCC(=O)Nc2ccccc2)c2ccccc2n1 | 30 | 38 | Active | Active |  | inactive
COc1ccc(NC(=O)CNc2cc(C)nc3ccccc23)cc1 | 27 | 44 | Active |  |  | 
Cc1cc(N(CC(=O)NC2CCCCC2)CC(=O)NC2CCCCC2)c2ccccc2n1 | 53 | 114 | Active |  |  | 
Cc1ccc(C(=O)Nc2cc(C)nc3ccccc23)cc1 | 62 | 58 | Active | Active | Active | 
Cc1ccc(NC(=O)CCNc2cc(C)nc3ccccc23)cc1 | 23 | 56 | Active |  |  | 
C[C@@H](NC(=O)[C@@H](N)Cc1ccc(O)cc1)C(=O)NCC(=O)N(C)[C@@H](Cc1ccccc1)C(=O)NCCO | 76 |  |  |  |  | 
Cc1ccc(NC(=O)CNc2cc(C)nc3ccccc23)cc1 | 47 | 90 | Active | Active |  | 
